Activity calls are given as the source filed them. No cut-off for these calls is given here.
Columns and labels:
[1] = system: Mycolicibacterium smegmatis; test: Growth inhibition of Mycobacterium smegmatis upto 300 uM; format: functional, organism-based
[2] = Inhibition of Escherichia coli Histidine6-tagged 5 uM MenE expressed in Escherichia coli BL21 cells coexpressing Mycobacterium tuberculosis Histidine6-tagged 100 nM MenB assessed as formation of DHNA-CoA by coupled assay
Summary of the method: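 Counter-assay in the coupled format using separately purified His6-tagged E. coli MenE and M. tuberculosis MenB. MenB was limiting (100 nM) and MenE in excess (5 μM), to test for direct MenB inhibition. The read-out was DHNA-CoA formation.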

[3] = Inhibition of Escherichia coli Histidine6-tagged 20 nM MenE expressed in Escherichia coli BL21 cells coexpressing Mycobacterium tuberculosis Histidine6-tagged 7.2 uM MenB assessed as formation of DHNA-CoA by coupled assay
Summary of the method: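 Coupled MenE–MenB assay. E. coli MenE and M. tuberculosis MenB each carried an N-terminal His6 tag, were expressed separately in E. coli BL21, and were affinity-purified. Reactions contained MenB (7.2 μM), ATP, CoA and OSB (each 240 μM), and inhibitor (0–200 μM), and were started by adding MenE (20 nM final). DHNA-CoA formation was followed at 392 nm to derive IC50.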

SMILES	inhibition [1]	inhibition [2]	IC50 [3] [µM]
COC(=O)c1ccccc1C(=O)CCC(=O)NS(=O)(=O)NC[C@H]1O[C@@H](n2cnc3c(N)ncnc32)[C@H](O)[C@@H]1O	inactive	inactive	34.1
COC(=O)c1ccccc1C(=O)CCC(=O)NS(=O)(=O)OC[C@H]1O[C@@H](n2cnc3c(N)ncnc32)[C@H](O)[C@@H]1O	inactive	inactive	38
C=C(CCC(=O)NS(=O)(=O)NC[C@H]1O[C@@H](n2cnc3c(N)ncnc32)[C@H](O)[C@@H]1O)c1ccccc1C(=O)OC	inactive	inactive	> 200
C=C(CCC(=O)NS(=O)(=O)OC[C@H]1O[C@@H](n2cnc3c(N)ncnc32)[C@H](O)[C@@H]1O)c1ccccc1C(=O)OC	inactive	inactive	> 200
C=C(CC/C=C/S(=O)(=O)NC[C@H]1O[C@@H](n2cnc3c(N)ncnc32)[C@H](O)[C@@H]1O)c1ccccc1C(=O)OC	inactive	inactive	> 200
COC(=O)c1ccccc1C(=O)CC/C=C/S(=O)(=O)NC[C@H]1O[C@@H](n2cnc3c(N)ncnc32)[C@H](O)[C@@H]1O	inactive	inactive	5.7

Reference: ChEMBL document CHEMBL1154500, “Mechanism-based inhibitors of MenE, an acyl-CoA synthetase involved in bacterial menaquinone biosynthesis” (Bioorg Med Chem Lett, 2008)
